CCR6 antag: CCR6 receptor antagonists, primary screen, cell-based, CHO-K1, luminescence, beta-arrestin, uHTS. AID 493098, 2011. inhibition, % at 20 µM. actives 0.49% (n = 340,000). CHO-K1 CCR6 PathHunter beta-arrestin, CCL20-stimulated;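 active = compounds whose inhibition of the agonist-driven luminescence signal at 20 µM reaches about 50%, limit read from the data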;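 note: cells stimulated with CCL20 at 14 nM final; plate controls were DMSO with CCL20 for no effect and DMSO without agonist for full effect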
APJ antag: antagonists of human apelin receptor APJ, primary screen, CHO-K1 cells, beta-arrestin complementation, luminescence | P35414 | inhibition, % at 20 µM | actives 0.32% (n = 330,000) | AID 2521, 2010;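 active = inhibition above about 40% at 20 µM, limit read from the data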;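 note: cells challenged with 10 nM apelin-13 agonist together with compound; plate controls were apelin-13 plus DMSO wells for no effect and DMSO wells lacking apelin-13 for full effect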
Target sequence (P35414 whole entry, looked up): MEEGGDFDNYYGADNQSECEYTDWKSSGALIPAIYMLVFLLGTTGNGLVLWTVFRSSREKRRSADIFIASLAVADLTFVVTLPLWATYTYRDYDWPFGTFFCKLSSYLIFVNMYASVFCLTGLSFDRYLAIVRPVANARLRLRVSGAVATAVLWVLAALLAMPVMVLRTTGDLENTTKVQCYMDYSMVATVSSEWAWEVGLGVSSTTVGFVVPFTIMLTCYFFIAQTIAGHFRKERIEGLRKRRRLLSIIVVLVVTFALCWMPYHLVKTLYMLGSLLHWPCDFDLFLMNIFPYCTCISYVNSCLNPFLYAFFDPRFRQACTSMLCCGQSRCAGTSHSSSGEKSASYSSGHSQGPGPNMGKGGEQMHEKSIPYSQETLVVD
CXCR6 block: CXCR6 receptor inhibitors, primary screen, cell-based, beta-arrestin, luminescence, CHO-K1 PathHunter, 1536-well. inhibition, % at 20 µM. actives 0.36% (n = 360,000). AID 602244, 2012; in the data active = inhibition above about 34%, passing the limit was not always enough;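 note: antagonist mode with CXCL16 agonist at 10 nM final; 0% = 10 nM CXCL16 with DMSO and 100% = unstimulated wells without agonist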
APJ agonist: agonists of human apelin receptor APJ, primary screen, CHO-K1 cells, PathHunter beta-arrestin, luminescence; actives 0.11% (n = 330,000); activation, % at 20 µM; P35414; 0% DMSO wells, 100% apelin;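 active = activation more than six SD over the plate average, tested at 20 µM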;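 note: 0% = DMSO alone and 100% = apelin-13 at 10 nM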
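Test system – PathHunter CHO-K1 APJ (AGTRL-1) beta-arrestin reporter cells · Input – 1000 cells/well · Compound – single test compound dose, 20 µM final, 1% DMSO · Times – compound stimulation 90 min at 25 °C, detection 60 min · Technique – beta-gal luminescence · Read-out basis – APJ–arrestin association signal · Control set – negative DMSO alone, positive Apelin-13 at 10 nM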
EBI2 block: EBI2 receptor antagonists, beta-arrestin recruitment, primary screen, cell-based, luminescence, 7a,25-OHC stimulation, uHTS. G-protein coupled receptor 183 (Homo sapiens), P32249. 7a,25-OHC stimulated. inhibition, % at 5 µM. actives 0.81% (n = 360,000). AID 651636, 2012; in the data active = inhibition above about 38%;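 note: enzyme fragment complementation signal reports receptor beta-arrestin coupling in cells; 0% = agonist plus DMSO wells and 100% = wells without agonist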
APJ antag conf: APJ antagonists blocking beta-arrestin recruitment, confirmation, cell-based, luminescence, single concentration, uHTS hits. shares compounds with APJ antag. antagonist mode. inhibition, % at 20 µM. actives 66% (n = 950). AID 2766, 2010; in the data active = inhibition above about 50%
The depositor's hits bear a star; . = no result shown. Only some compounds are listed: those with a hit (about 1.5% of all), similar ones and a draw of the others.

SMILES	CCR6 antag	APJ antag	CXCR6 block	APJ agonist	EBI2 block	APJ antag conf
COc1ccc(C=NNC(=O)CCCCC(=O)NN=Cc2ccc(OC)cc2)cc1	6	.	11	.	13	.
CC(C)(C)OC(=O)N1CCC[C@H]1c1nnc(SCC(=O)Nc2ccc(Br)cc2)o1	47	55*	36*	-9	16	72*
O=C(NNc1c2ccccc2nc2ccccc12)c1ccc(O)cc1	57*	41*	36	-7	19	69*
Cc1cccc(N2CCN(C(=O)c3ccncc3)CC2C)c1 (configuration not stated)	-4	2	-10	2	5	.
Cc1ccc(NC(=S)NCC2CCCO2)cc1 (configuration not stated)	11	45*	-1	-2	-12	20
COc1ccc(C(=O)CNc2ccccc2Br)cc1	16	6	8	-7	11	.
CSC(=NCc1ccco1)NC#N	5	44*	4	2	-14	-1
Cc1ccc(C(=O)COC(=O)c2ccncc2)cc1[N+](=O)[O-]	39	46*	8	-6	-6	70*
COc1cccc(NC(=O)c2cc3c(=O)n4ccccc4nc3n(CC(C)C)c2=N)c1	27	41*	5	-1	13	17
Cn1c(=O)c2c(nc(N3CCNCC3)n2Cc2cccc3ccccc23)n(C)c1=O	62*	57*	47*	-17	35	99*
CC(C)C[C@H](NC(=O)c1nc[nH]c1C(=O)N1CCN(C(=O)OC(C)(C)C)CC1)C(=O)OC(C)(C)C	15	10	-1	1	-7	.
OC(COc1ccccc1)CN1CCN(c2ccccc2)CC1 (configuration not stated)	13	.	-1	.	11	.
COc1ccc(C(=O)O/N=C(\N)Cc2ccc(Cl)c(Cl)c2)cc1OC	-6	-86	-43	12	8	.
O=C(NNc1ccc(Cl)cc1)c1sccc1Cl	27	62*	8	-6	21	98*
CCC(CO)NC(=O)c1ccc(-c2nn(C)c(=O)c3ccccc23)cc1 (configuration not stated)	-6	50*	3	1	-3	16
CCCCN(C)CCNC(=O)CN1C(=O)CSc2ccc(S(=O)(=O)N3CCCCC3)cc21	15	49*	-7	-5	-11	-27
Cc1[nH]n(-c2ccccc2)c(=O)c1C(c1ccc(O)c([N+](=O)[O-])c1)c1c(C)[nH]n(-c2ccccc2)c1=O	45	40*	21	-4	11	41
Cc1ccc(NC(=O)/C=C/c2ccc3c(c2)OCO3)cc1S(=O)(=O)N1CCOCC1	8	-18	-11	0	5	.
CCN(C(=O)COC(=O)c1cccnc1SC)C1CCS(=O)(=O)C1 (configuration not stated)	-3	45*	-9	-3	-16	33
COc1cc(/C=C2\SC(=S)N(Nc3ncc(C(F)(F)F)cc3Cl)C2=O)ccc1O	68*	51*	60*	-20	40	105*
N#Cc1cccc(C(=O)C(=O)N2CCN(C(=O)OCc3ccccc3)CC2)c1	.	.	.	.	16	.
O=C(O)c1ccc(-c2ccc(/C=N/Nc3ccc([N+](=O)[O-])cc3)o2)cc1	45	39	13	-7	17	.
COc1cc(-c2ccc3c(=O)c4ccccc4n(C)c3c2)cc(OC)c1OC	1	7	1	13	-38	.
Cc1nn(-c2ccccn2)c2c1C(c1c(F)cccc1Cl)C1=C(N2)c2ccccc2C1=O (configuration not stated)	.	23	.	-3	.	.
O=C(NCCc1ccccc1F)C1C(=O)Nc2ccccc2C(=O)N1C1CCCCC1 (configuration not stated)	.	.	.	.	1	.
SMILES	CCR6 antag	APJ antag	CXCR6 block	APJ agonist	EBI2 block	APJ antag conf
N#Cc1ccccc1NC(=O)CSC1=Nc2ccccc2C2CC=NN12 (configuration not stated)	13	12	-11	-3	-1	.
CCOc1cc2[nH]c(=S)n(CCCOC)c(=O)c2cc1OCC	-1	-21	5	-2	11	.
O=C(Nc1ccc(F)c(Cl)c1)c1cc(C2CCCN(S(=O)(=O)c3cccc4cccnc34)C2)on1 (configuration not stated)	.	.	-2	.	-3	.
COc1cc(/C=C2/SC(=S)N(CC3CCCO3)C2=O)ccc1O (configuration not stated)	73*	48*	42*	-4	7	88*
COc1ccc(OC)c(S(=O)(=O)N2CCN(c3ccccc3)CC2)c1	6	23	6	-4	-6	.
Cc1cc2nc3n(c2cc1C)CC1CC(C(=O)NCc2cccc(C(F)(F)F)c2)N(C)C31 (configuration not stated)	5	-14	4	-2	-4	.
CN(C)c1ccc(C=c2c3ccccc3n3c2cc(-c2ccc(Cl)cc2)[n+]3C)cc1	36	.	19	.	-4	.
CC1(C)CC(=O)C=C(C#CC2(O)CCCCC2)C1	.	.	-1	.	-66	.
CN(C)c1ccc(/C=C2\N=C(c3ccc(Cl)c([N+](=O)[O-])c3)NC2=O)cc1	63*	52*	45*	-10	37	104*
Nc1c(N2CCN(c3ccccc3)CC2)c2ccccc2oc1=O	60*	46*	30	-9	12	57*
COc1cccc(NC(=O)c2nc(S(C)(=O)=O)ncc2Cl)c1	44	36	37	-4	2	.
COc1cc(/C=N/NC(=O)C(Cc2c[nH]c3ccccc23)NC(=O)OCc2ccccc2)cc([N+](=O)[O-])c1O (configuration not stated)	46	.	24	.	17	.
Cc1cc(NC(=O)c2c(F)cccc2Cl)n(-c2nc3ccccc3[nH]2)n1	61*	55*	-14	-1	14	27
CC1(C)CC2(CC(c3ccccc3F)c3cc(Cl)c(O)cc3O2)NC(=S)N1 (configuration not stated)	-1	48*	13	-5	-5	112*
Cc1ccc(OCC(=O)Nc2ccc3c(c2)OCO3)c(C)c1	5	66*	1	-3	3	45
Cc1ccc(-c2cc(-c3ccccc3)nc(NN)n2)cc1	64*	78*	29	-15	11	140*
Cc1cc(C)nc(NS(=O)(=O)c2ccc(NC(=S)NC(=O)C3CCCC3)cc2)n1	8	43*	11	-4	3	24
O=C(O)c1cccc(-c2noc(-c3cccc(Cl)c3)n2)c1	6	6	6	-2	-2	.
COc1cccc(NC(=O)CSc2nnc(-c3cc(C)[nH]n3)n2N)c1	5	42*	-9	-2	10	1
